Activity calls are given as the source filed them.
Assays:
[1] = target: Histamine H2 receptor (Homo sapiens) (UniProt P25021); test: Inhibition of histamine H2 receptor at 10 uM
Outline: (§1)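 Radioligand displacement at a contract lab across a panel of 50 receptors, ion channels and transporters, single test concentration 10 μM; loss of specific ligand binding reported as percent, with >50% decrease counted as significant.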

[2] = target: Histamine H1 receptor (Homo sapiens) (UniProt P35367); test: Inhibition of histamine H1 receptor at 10 uM; outline: as §1
Sequence of Histamine H1 receptor (Homo sapiens) (P35367 whole entry): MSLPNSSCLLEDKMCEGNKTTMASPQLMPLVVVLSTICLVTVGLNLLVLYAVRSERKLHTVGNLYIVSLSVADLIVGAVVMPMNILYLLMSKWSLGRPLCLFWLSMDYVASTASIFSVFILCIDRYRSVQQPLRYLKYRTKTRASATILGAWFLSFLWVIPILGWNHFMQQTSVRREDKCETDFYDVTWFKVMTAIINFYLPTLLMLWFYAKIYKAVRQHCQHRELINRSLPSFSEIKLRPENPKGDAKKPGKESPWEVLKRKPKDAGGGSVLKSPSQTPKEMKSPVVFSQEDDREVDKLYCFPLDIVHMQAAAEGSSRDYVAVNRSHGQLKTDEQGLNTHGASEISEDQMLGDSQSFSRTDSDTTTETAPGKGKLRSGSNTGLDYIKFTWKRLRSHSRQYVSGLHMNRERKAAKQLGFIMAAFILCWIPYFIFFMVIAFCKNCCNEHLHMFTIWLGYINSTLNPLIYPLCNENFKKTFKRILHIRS

[3] = Cmax in BALB/c mouse at 50 mg/kg, po; type: ADME, organism-based; parameters: dose 50 mg/kg, route oral; details: in vivo
Outline: (§2)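 50 mg/kg by oral gavage in 3% EtOH-7% Tween 80-90% normal saline to groups of three females (BALB/c mice, 8–10 weeks, tail bleed; Sprague-Dawley rats, 10–12 weeks, saphenous vein). Plasma extracted with acetonitrile/internal standard, LC/MS; means of three animals. Oral elimination half-life depends on absorption rate as well as elimination.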

[4] = target: Muscarinic acetylcholine receptor M3 (Homo sapiens) (UniProt P20309); test: Inhibition of muscarinic M3 receptor at 10 uM; outline: as §1
Sequence of Muscarinic acetylcholine receptor M3 (Homo sapiens) (P20309 whole entry, looked up): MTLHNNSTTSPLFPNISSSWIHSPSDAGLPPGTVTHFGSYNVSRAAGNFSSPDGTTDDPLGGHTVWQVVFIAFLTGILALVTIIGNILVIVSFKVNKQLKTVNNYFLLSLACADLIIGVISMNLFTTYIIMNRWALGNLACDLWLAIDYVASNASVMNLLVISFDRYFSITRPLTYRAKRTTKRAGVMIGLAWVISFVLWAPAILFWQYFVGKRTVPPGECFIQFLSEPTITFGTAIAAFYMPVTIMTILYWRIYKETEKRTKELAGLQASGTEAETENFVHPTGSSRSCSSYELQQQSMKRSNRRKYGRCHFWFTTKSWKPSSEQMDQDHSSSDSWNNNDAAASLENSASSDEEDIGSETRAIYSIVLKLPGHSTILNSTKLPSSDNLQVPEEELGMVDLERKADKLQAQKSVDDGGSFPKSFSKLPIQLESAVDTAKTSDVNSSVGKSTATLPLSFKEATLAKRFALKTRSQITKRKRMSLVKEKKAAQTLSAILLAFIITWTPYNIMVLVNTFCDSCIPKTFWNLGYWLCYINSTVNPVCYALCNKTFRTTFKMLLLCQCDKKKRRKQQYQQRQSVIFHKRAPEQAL

Mus musculus = test: Toxicity in BALB/c mouse at 50 mg/kg, po; type: organism-based; parameters: dose 50 mg/kg, route oral; details: in vivo
Rattus norvegicus [5] = test: Toxicity in Plasmodium berghei NK65 infected Sprague-Dawley rat assessed as effect on electrolyte levels at 50 mg/kg, perorally administered every 8 hrs for 3 days; type: organism-based; parameters: dose 50 mg/kg, route oral; details: in vivo, po
Outline: (§3)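 Female Sprague-Dawley rats, 10-12 weeks, n = 3 per schedule. Dosed 50 mg/kg by oral gavage every 8 h or every 12 h for 72 h. At the end of dosing, blood was sent to a clinical laboratory for complete blood counts, white cell differentials, electrolytes, glucose, renal function, liver enzymes and cholesterol.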

[6] = target: Neuromedin-K receptor (Homo sapiens) (UniProt P29371); test: Inhibition of NK3 receptor at 10 uM
Sequence of Neuromedin-K receptor (Homo sapiens) (P29371 whole entry): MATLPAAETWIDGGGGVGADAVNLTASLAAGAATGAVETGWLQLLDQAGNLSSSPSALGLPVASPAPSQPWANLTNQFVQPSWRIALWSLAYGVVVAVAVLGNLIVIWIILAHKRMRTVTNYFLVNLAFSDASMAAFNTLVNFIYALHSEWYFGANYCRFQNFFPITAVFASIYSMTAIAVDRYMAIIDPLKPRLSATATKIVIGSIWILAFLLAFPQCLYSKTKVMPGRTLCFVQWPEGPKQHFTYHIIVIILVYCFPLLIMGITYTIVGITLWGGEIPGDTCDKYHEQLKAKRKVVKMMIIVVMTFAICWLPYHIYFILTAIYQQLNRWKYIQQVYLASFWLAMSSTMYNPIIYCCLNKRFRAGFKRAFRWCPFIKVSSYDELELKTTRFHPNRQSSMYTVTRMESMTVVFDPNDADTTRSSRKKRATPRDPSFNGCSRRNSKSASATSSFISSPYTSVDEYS
Outline: (§4)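 Radioligand displacement screen by a contractor across 50 receptors, ion channels and transporters, test compound at 10 μM; decrease in specific ligand binding expressed as percentage, with >50% decrease taken as significant.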

[7] = Cmax in Sprague-Dawley rat at 50 mg/kg, po; type: ADME, organism-based; parameters: dose 50 mg/kg, route oral; details: in vivo; outline: as §2
Plasmodium falciparum = test: Antiplasmodial activity against chloroquine-resistant Plasmodium falciparum K1 by [3H]hypoxanthine uptake; type: functional; details: read-out: ED50 (the source's name)
Outline: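 Asynchronous cultures at 0.5% parasitemia and 0.5% hematocrit in RPMI 1640 with 20% heat-inactivated human A+ plasma, exposed to serially diluted inhibitor (top final 5 μM, from DMSO stock) under 5% CO2/5% O2/90% N2 at 37°C for 48 h. [3H]hypoxanthine was then added for 24 h and harvested counts were background-subtracted against DMSO-only controls. ED50 came from linear regression, as the mean of duplicates.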

[8] = AUC in BALB/c mouse at 50 mg/kg, po; type: ADME, organism-based; parameters: dose 50 mg/kg, route oral; details: plasma
Outline: (§5)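 Three female BALB/c mice (lines for mice, 8–10 weeks) or three female Sprague-Dawley rats (10–12 weeks) per group; 50 mg/kg oral gavage in 3% EtOH-7% Tween 80-90% normal saline. Plasma sampled at set times (tail bleed in mice, saphenous vein in rats), extracted with acetonitrile plus internal standard, quantified by LC/MS; AUC as mean of three animals.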

Plasmodium berghei = test: Antiplasmodial activity as reduced parasitaemia against Plasmodium berghei NK65 infected Sprague-Dawley rat at 50 mg/kg every 8 hrs peroral dose for 3 days
[9] = target: Vasoactive intestinal polypeptide receptor 1 (Homo sapiens) (UniProt P32241); test: Inhibition of VIP1 receptor at 10 uM; outline: as §4
Sequence of Vasoactive intestinal polypeptide receptor 1 (Homo sapiens) (P32241 whole entry): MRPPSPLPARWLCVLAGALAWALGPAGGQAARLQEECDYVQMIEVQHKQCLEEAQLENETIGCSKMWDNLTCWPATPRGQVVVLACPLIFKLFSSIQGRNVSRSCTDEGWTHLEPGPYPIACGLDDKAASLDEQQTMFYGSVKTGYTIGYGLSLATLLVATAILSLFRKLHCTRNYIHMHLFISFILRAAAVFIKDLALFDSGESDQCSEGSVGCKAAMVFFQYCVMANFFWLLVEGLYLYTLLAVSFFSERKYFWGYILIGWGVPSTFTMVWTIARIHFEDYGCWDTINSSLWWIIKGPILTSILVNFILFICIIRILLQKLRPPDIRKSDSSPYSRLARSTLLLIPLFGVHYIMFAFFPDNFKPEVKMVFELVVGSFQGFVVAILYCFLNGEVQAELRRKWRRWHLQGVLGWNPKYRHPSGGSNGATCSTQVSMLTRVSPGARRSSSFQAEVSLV

Rattus norvegicus [10] = test: Toxicity in Plasmodium berghei NK65 infected Sprague-Dawley rat assessed as effect on cholesterol levels at 50 mg/kg, perorally administered every 12 hrs for 3 days; type: organism-based; parameters: dose 50 mg/kg, route oral; details: in vivo, po, in the assay text read “every 8 hrs” for “every 12 hrs”; outline: as §3
Salmonella typhimurium = test: Genotoxicity in Salmonella enterica serovar Typhimurium TA100 assessed as increase in number of revertants in presence of rat liver S9 fraction by Ames test; type: toxicity, organism-based; details: salmonella enterica subsp. enterica serovar typhimurium
Outline: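 Liquid-culture Ames assay run by a contractor: S. Typhimurium TA98 and TA100 exposed for 96 h in histidine-free medium, with and without rat liver S9, at 5, 10, 50 and 100 μM (plus higher concentrations); growth read spectrophotometrically by pH-indicator colour change. Parallel bacterial cytotoxicity assay at same concentrations.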

[11] = AUC in Sprague-Dawley rat at 50 mg/kg, po; type: ADME, organism-based; parameters: dose 50 mg/kg, route oral; details: plasma; outline: as §5
[12] = target: Cholecystokinin receptor type A (Homo sapiens) (UniProt P32238); test: Inhibition of CCK1 receptor at 10 uM; outline: as §4
Sequence of Cholecystokinin receptor type A (Homo sapiens) (P32238 whole entry): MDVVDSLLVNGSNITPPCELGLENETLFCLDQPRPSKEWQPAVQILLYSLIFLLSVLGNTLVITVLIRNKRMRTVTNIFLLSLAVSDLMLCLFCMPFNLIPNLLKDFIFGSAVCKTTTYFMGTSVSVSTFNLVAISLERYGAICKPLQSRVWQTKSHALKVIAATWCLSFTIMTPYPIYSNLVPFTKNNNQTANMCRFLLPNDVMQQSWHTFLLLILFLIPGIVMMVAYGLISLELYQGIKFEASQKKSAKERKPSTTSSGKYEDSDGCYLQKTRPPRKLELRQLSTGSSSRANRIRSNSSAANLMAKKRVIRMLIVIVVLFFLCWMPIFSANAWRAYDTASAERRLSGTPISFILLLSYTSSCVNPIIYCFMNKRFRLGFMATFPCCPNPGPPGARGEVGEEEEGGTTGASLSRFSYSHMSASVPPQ

[13] = Inhibition of alpha1 adrenergic receptor at 10 uM
Outline: (§6)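 Radioligand displacement screen at a 10 μM test concentration, run by a contract lab across a panel of 50 receptors, pharmacologically active ion channels and transporters. The read-out is the decrease in specific radiolabeled ligand binding, expressed as a percentage. A decrease above 50% was considered significant.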

[14] = target: Neuropeptide Y receptor type 1 (Homo sapiens) (UniProt P25929); test: Inhibition of neuropeptide Y1 receptor at 10 uM; outline: as §1
[15] = target: D(2) dopamine receptor (Homo sapiens) (UniProt P14416); test: Inhibition of dopamine D2S receptor at 10 uM; outline: as §1
[16] = target: Adenosine A2A receptor (Homo sapiens) (UniProt P29274); test: Inhibition of adenosine A2A receptor at 10 uM
Sequence of Adenosine A2A receptor (Homo sapiens) (P29274 whole entry, looked up): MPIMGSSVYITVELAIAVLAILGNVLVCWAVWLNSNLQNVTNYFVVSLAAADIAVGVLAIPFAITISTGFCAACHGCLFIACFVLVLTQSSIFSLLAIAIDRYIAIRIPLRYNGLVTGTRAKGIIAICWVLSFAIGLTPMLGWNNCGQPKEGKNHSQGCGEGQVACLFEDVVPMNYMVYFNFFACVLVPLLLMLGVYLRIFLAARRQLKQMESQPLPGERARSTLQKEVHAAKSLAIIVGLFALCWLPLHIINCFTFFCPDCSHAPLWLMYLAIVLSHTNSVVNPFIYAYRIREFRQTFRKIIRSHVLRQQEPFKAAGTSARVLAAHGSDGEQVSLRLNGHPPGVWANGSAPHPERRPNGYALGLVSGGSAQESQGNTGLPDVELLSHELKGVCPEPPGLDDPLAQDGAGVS

[17] = Inhibition of dopamine GABA receptor at 10 uM; outline: as §6
[18] = Inhibition of […] GABA-gated chloride channel at 10 uM; outline: as §6
[19] = target: Beta-1 adrenergic receptor (Homo sapiens) (UniProt P08588); test: Inhibition of beta-1 adrenergic receptor at 10 uM; outline: as §1
Sequence of Beta-1 adrenergic receptor (Homo sapiens) (P08588 whole entry, looked up): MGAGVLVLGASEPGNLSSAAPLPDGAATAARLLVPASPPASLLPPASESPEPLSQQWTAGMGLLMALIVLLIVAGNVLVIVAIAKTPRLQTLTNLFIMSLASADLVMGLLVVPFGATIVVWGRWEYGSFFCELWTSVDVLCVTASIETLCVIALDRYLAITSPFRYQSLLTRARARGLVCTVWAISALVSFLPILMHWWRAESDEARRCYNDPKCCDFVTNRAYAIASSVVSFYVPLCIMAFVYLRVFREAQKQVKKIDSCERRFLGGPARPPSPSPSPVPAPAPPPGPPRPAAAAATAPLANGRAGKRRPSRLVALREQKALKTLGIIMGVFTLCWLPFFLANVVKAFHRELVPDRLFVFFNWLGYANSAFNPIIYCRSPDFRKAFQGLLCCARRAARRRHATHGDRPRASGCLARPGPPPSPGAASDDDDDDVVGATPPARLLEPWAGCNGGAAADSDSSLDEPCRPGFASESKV

Rattus norvegicus [20] = test: Toxicity in Plasmodium berghei NK65 infected Sprague-Dawley rat assessed as effect on renal function at 50 mg/kg, perorally administered every 8 hrs for 3 days; type: organism-based; parameters: dose 50 mg/kg, route oral; details: in vivo, po; outline: as §3
[21] = target: Type-1 angiotensin II receptor (Homo sapiens) (UniProt P30556); test: Inhibition of angiotensin AT1 receptor at 10 uM; outline: as §1
Rattus norvegicus [22] = test: Toxicity in Plasmodium berghei NK65 infected Sprague-Dawley rat assessed as effect on glucose levels at 50 mg/kg, perorally administered every 12 hrs for 3 days; type: organism-based; parameters: dose 50 mg/kg, route oral; details: in vivo, po, in the assay text read “every 8 hrs” for “every 12 hrs”; outline: as §3
[23] = target: Sodium-dependent dopamine transporter (Homo sapiens) (UniProt Q01959); test: Inhibition of DAT at 10 uM; outline: as §4
Sequence of Sodium-dependent dopamine transporter (Homo sapiens) (Q01959 whole entry): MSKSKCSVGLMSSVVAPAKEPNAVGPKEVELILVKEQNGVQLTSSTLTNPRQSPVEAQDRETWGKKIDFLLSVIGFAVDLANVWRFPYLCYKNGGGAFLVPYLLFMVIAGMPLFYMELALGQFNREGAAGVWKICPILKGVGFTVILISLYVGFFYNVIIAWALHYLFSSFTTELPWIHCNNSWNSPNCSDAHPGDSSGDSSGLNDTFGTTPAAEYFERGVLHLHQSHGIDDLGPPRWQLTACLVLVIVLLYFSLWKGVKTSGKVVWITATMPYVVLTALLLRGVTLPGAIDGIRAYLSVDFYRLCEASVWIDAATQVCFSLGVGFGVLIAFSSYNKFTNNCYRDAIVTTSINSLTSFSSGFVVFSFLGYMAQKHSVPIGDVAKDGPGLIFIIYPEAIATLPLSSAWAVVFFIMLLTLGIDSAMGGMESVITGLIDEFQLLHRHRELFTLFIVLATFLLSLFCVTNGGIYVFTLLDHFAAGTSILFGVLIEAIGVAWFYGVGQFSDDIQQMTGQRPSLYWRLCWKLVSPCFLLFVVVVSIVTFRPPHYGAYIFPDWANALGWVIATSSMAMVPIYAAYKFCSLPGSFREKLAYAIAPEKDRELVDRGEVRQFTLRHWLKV

[24] = Metabolic stability in rat liver microsomes; type: ADME, Microsome
Outline: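 Pooled female liver microsomes at 0.5 mg/ml in 0.1 M potassium phosphate pH 7.4, 3 mM MgCl2, 1 mM EDTA, with NADPH regenerating system (1 mM NADP+, 5 mM glucose-6-phosphate, 1 U/ml G6PDH). Preincubated 10 min at 37°C, then compound added to 1 μM final. Time points quenched with 3 volumes acetonitrile plus internal standard; parent quantified by LC/MS; half-life reported.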

[25] = target: Neuropeptide Y receptor type 2 (Homo sapiens) (UniProt P49146); test: Inhibition of neuropeptide Y2 receptor at 10 uM; outline: as §1
Sequence of Neuropeptide Y receptor type 2 (Homo sapiens) (P49146 whole entry): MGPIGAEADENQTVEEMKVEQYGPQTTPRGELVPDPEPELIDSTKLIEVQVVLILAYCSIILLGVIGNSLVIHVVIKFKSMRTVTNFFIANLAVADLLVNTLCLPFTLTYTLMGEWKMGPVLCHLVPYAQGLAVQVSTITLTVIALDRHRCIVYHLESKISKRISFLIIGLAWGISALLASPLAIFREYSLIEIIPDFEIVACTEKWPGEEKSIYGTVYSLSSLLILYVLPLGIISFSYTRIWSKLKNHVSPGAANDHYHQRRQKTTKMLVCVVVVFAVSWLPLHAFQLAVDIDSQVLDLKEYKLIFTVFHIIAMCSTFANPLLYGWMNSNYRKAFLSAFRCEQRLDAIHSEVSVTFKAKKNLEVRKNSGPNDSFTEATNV

[26] = target: Mu-type opioid receptor (Homo sapiens) (UniProt P35372); test: Inhibition of mu opioid receptor at 10 uM; outline: as §1

Sequence of Histamine H2 receptor (Homo sapiens) (P25021 whole entry): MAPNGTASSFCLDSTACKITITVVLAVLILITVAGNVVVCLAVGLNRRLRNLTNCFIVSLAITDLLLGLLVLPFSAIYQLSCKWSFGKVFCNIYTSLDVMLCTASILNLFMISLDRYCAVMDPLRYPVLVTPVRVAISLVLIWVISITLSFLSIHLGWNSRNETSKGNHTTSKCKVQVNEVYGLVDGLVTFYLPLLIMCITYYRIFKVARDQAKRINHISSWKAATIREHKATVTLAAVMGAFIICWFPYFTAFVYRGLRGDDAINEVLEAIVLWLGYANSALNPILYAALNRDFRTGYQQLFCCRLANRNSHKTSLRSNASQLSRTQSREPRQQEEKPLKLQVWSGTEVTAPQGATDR

COC(=O)N1CCC(CN(C2Cc3cc(C#N)ccc3N(Cc3cncn3C)C2)S(=O)(=O)c2ccccn2)CC1 (stereo not given)
inhibition [1]: inactive
inhibition [2]: inactive
Cmax [3]: 4.2 µM
inhibition [4]: inactive
Activity (Mus musculus): Non-toxic
Activity (Rattus norvegicus [5]): Non-toxic
inhibition [6]: inactive
Cmax [7]: 4.5 µM
EC50 (Plasmodium falciparum): 15 nM
AUC [8]: 3.68 µM·h
Activity (Plasmodium berghei): Active
inhibition [9]: inactive
Activity (Rattus norvegicus [10]): Non-toxic
Activity (Salmonella typhimurium): Non-toxic
AUC [11]: 10.9 µM·h
inhibition [12]: inactive
inhibition [13]: inactive
inhibition [14]: inactive
inhibition [15]: inactive
inhibition [16]: inactive
inhibition [17]: inactive
inhibition [18]: inactive
inhibition [19]: inactive
Activity (Rattus norvegicus [20]): Non-toxic
inhibition [21]: inactive
Activity (Rattus norvegicus [22]): Non-toxic
inhibition [23]: inactive
half-life [24]: 14 min
inhibition [25]: inactive
inhibition [26]: inactive

From ChEMBL document CHEMBL1138529, “Efficacy, pharmacokinetics, and metabolism of tetrahydroquinoline inhibitors of Plasmodium falciparum protein farnesyltransferase” (Antimicrob Agents Chemother, 2007)
